Apaf1 inhib: inhibitors of human Apaf-1 apoptosome; O14727; reconstituted apoptosome caspase-3 activity, DEVD-Rh110 fluorescence; inhibition, % at 20 µM; 330,000 tested, 0.71% active; active means inhibition of at least 40% at 20 µM;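 further: plate controls were DMSO wells for no effect and DEVD-CHO caspase inhibitor wells for full effect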
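Assay system – apoptosome proteins · Medium – Hepes buffer, pH 7.5 · Also added – cytochrome c with DEVD-Rh110 · Timing – 30 min compound preincubation, 50 min activation, room temperature · Detection – Rh110 fluorescence, excitation 480 nm, emission 540 nm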
PfGluPho inh: PfG6PD (Plasmodium falciparum) enzyme inhibition; inhibition, % at 20 µM; AID 504690; PfGluPho enzyme, NADPH resazurin-diaphorase fluorescence; 350,000 tested, 0.78% active;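 active means inhibition reaching at least a set limit at 20 µM in the primary screen, cut at about 59% in these data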;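 further: 0% = DMSO wells with substrate and 100% = DMSO wells lacking glucose-6-phosphate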
UBC13 inh: human UBC13 polyubiquitination inhibition. P61088. UBC13 polyubiquitin chain formation, TR-FRET. inhibition, % at 20 µM. 330,000 tested, 0.47% active; in the data active means inhibition above about 45%, passing the limit was not always enough
Target sequence (P61088 whole entry, looked up): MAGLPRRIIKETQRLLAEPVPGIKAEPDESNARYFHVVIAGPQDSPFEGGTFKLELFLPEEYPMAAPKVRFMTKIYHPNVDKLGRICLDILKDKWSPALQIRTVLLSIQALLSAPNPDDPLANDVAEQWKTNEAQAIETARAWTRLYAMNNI
M18AAP inhibitor: blocks P. falciparum M18 aspartyl aminopeptidase; recombinant PfM18AAP, H-Glu-NHMec fluorogenic cleavage; inhibition, % at 7.35 µM; 290,000 tested, 1.2% active; AID 1822;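 active means inhibition above the campaign mean inhibition over all tested compounds plus 3 SD, cut at about 28% in these data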;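 further: 0% = plate median of test compound wells and 100% = 2 mM ZnCl2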
ZTA counter: blocks Epstein-Barr virus ZTA, an EBNA-1 counter-screen. ZTA-DNA binding, fluorescence polarization. inhibition, % at 11 µM. 320,000 tested, 0.15% active; in the data active means inhibition above about 33%
Target sequence (P03206 whole entry, looked up): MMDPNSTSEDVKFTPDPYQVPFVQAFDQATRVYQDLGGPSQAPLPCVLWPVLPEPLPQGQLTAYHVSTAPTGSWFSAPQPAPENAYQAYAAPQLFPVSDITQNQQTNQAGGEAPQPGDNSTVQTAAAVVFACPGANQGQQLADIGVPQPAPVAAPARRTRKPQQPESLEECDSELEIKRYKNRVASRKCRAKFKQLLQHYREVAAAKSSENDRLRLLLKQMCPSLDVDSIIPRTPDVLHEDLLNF
EBNA-1 inh: blocks EBNA-1 binding to DNA. EBNA-1 DNA binding, fluorescence polarization. inhibition, % at 14.8 µM. 300,000 tested, 0.34% active. AID 1950; in the data active means inhibition above about 28%
PfG6PD confirm: PfG6PD inhibition, single-dose confirmed | shares compounds with PfGluPho inh | AID 504753 | inhibition, % at 20 µM | recombinant PfGluPho, NADPH-diaphorase-resazurin fluorescence | 2,400 tested, 34% active;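 active means inhibition of at least 50% at 20 µM in any single replicate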;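 further: 0% = DMSO with substrate and 100% = DMSO lacking glucose-6-phosphate substrate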
Diaph ctr 10uM: diaphorase inhibition or oxidation at 10 uM NADPH; shares compounds with PfGluPho inh; diaphorase-coupled resazurin reduction, fluorescence, NADPH 10 uM; inhibition, % at 20 µM; 820 tested, 39% active; AID 504862;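 active means average inhibition reaching 50% or more with the compound at 20 µM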;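 further: resorufin red fluorescence formed as diaphorase reduces resazurin using NADPH; 0% = DMSO with enzyme and 100% = DMSO without enzyme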
Diaphorase 30uM: diaphorase inhibition or oxidation at 30 uM NADPH; shares compounds with PfGluPho inh; Diaphorase/resazurin coupled assay, resorufin fluorescence; inhibition, % at 20 µM; 820 tested, 29% active;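 active means inhibition averaging 50% or more, tested at 20 µM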;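 further: 0% = DMSO with enzyme and 100% = DMSO wells lacking diaphorase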
Active calls of the source: *; . = no result given. An excerpt weighted towards active compounds, which were near 2.9% of everything screened.

SMILES | Apaf1 inhib | PfGluPho inh | UBC13 inh | M18AAP inhibitor | ZTA counter | EBNA-1 inh | PfG6PD confirm | others
O=C(O)CSc1cc(NS(=O)(=O)c2ccc(Cl)cc2)c2ccccc2c1O | . | 109.2* | . | 13.7 | 10.5 | 3.2 | 91.0* | Diaph ctr 10uM=55.8*;Diaphorase 30uM=41.1
COc1cc(C(=O)ON=C2C=C(C)C(=O)C(C)=C2)cc(OC)c1OC | -2.2 | 80.0* | 12.6 | -11.2 | -3.7 | -1.2 | 63.8* | Diaph ctr 10uM=-0.6;Diaphorase 30uM=8.2
C=CCOc1ccc(CNc2ccc3[nH]c(=O)[nH]c3c2)cc1OC | . | 84.9* | . | -22.5 | . | . | 66.2* | Diaph ctr 10uM=15.2;Diaphorase 30uM=18.7
C=C(C)COc1ccc(-c2ncnc(C(F)(F)F)c2-c2ccc(OC)cc2)c(O)c1 | 16.1 | 70.5* | -11.5 | -7.1 | -13.5 | -20.6 | -3.8
O=C(CSc1nc2ccccc2n1Cc1ccccc1)N/N=C/c1ccco1 | 10.8 | 3.2 | 7.9 | 11.7 | -0.5 | -3.4 | .
CCN(C(=O)COC(=O)CSc1ccc([N+](=O)[O-])cc1)C1CCS(=O)(=O)C1 (stereo unspecified) | -5.0 | 59.8* | 0.1 | 3.6 | 5.0 | 4.4 | 0.8
O=C1CCN(CC2CCCCC2)C=C1C(=O)c1ccccc1 | . | 4.5 | . | . | . | . | .
Cn1c(=O)c2c(nc(Br)n2Cc2nnc(N)s2)n(C)c1=O | -1.4 | -8.1 | -6.3 | 3.1 | -4.4 | -19.0 | .
CCOc1cc(CNc2nn[nH]n2)ccc1OCC(=O)NC(C)(C)C | -6.9 | 0.1 | -1.7 | -7.8 | 15.0 | 1.1 | .
COc1ccccc1OCCNC(=O)c1cccc(S(=O)(=O)N2CCN(C)CC2)c1 | 25.8 | 24.9 | 16.7 | -1.0 | -1.3 | 6.3 | .
N#CC1=C2SCC(O)(c3ccccc3)N2C(=O)CC1c1ccccc1F (stereo unspecified) | 12.7 | 10.6 | 5.2 | 5.6 | -2.9 | -8.3 | .
CCCCn1c(SCC(=O)c2ccccc2)nc2ccsc2c1=O | 2.3 | 2.2 | 14.2 | -5.1 | -2.2 | -5.2 | .
COc1ncnc2c1oc1nc(C(C)C)c3c(c12)CC(C)(C)OC3 | 9.0 | 62.0* | -2.8 | 4.0 | -15.0 | -15.8 | 37.3
CCOC(=O)/C(=C\c1cccnc1)C(=O)c1cc(C(C)=O)c(Nc2ccccc2)s1 | 26.7 | 65.6* | -10.8 | 2.9 | 6.5 | -6.1 | 20.2
Cc1ccc(-c2cc(C(=O)N3CCN(c4ncccn4)CC3)c3cc(Br)ccc3n2)o1 | 2.9 | 61.6* | 0.3 | 6.2 | 5.7 | 4.5 | -10.8
COc1cccc(C(=O)Nc2nnc(C(C)C)s2)c1 | -7.9 | 90.7* | 4.6 | -7.5 | 8.1 | 9.7 | 55.8* | Diaph ctr 10uM=58.7*;Diaphorase 30uM=45.0
COc1ccc(C2CC(=O)N3C(=C2C#N)SCC3(O)c2ccccc2)cc1 (stereo unspecified) | 9.3 | 14.4 | -5.2 | 17.1 | 14.3 | 3.4 | .
CCOc1cccc(-c2c(C(=O)N/N=C/c3sccc3C)nnn2-c2nonc2N)c1 | 11.2 | 86.7* | -5.6 | -1.7 | -4.5 | 0.1 | 31.5
C=CCSC1=N/C(=C/c2ccsc2)C(=O)N1c1ccccc1 | 19.5 | -4.2 | -10.9 | -5.0 | -2.6 | 1.8 | .
O=S(c1ccccc1O)S(=O)c1ccccc1O (stereo unspecified) | . | 93.7* | . | . | . | . | 74.8* | Diaph ctr 10uM=-15.0;Diaphorase 30uM=-9.3
O=C(Nc1cccc(-c2nc3ccccc3[nH]2)c1)c1cccc(NC(=O)c2ccco2)c1 | -23.6 | 0.0 | 6.4 | -1.4 | 10.6 | 25.8 | .
O=S1(=O)c2ccc(Br)cc2N2CCC[C@H]2CN1Cc1ccccc1 | 26.9 | 72.7* | . | . | . | . | 7.5
COc1ccc(/C=N/OCC(=O)OCC(=O)N(C)c2ccccc2)cc1 | 1.0 | -12.9 | 1.2 | . | -0.6 | 2.7 | .
C#CCOCCOCCOCCNc1nc(N2CCN(C(=O)[C@H]([C@@H](C)CC)n3cc(CCCCN)nn3)CC2)nc(N2CCN(C(=O)[C@H](CCCCN)n3cc(CC(C)O)nn3)CC2)n1 (stereo partly specified) | 17.4 | 4.2 | 19.7 | . | -15.4 | 0.7 | .
CC(C)c1nnc(NC(=O)c2cccc(-n3cnnn3)c2)s1 | -3.5 | 76.4* | 2.4 | 4.2 | 8.2 | 9.1 | 55.9* | Diaph ctr 10uM=53.2*;Diaphorase 30uM=41.6
